A selection: hits, their analogues and other compounds. The true share with any hit is near 1.9%.
NR2E3 ag-1: activates human NR2E3 receptor. Q9Y5X4. inhibition of corepressor binding, % at 3.98 µM. CHO-S Gal4-NCOR/VP16-NR2E3 two-hybrid, luciferase. 360,000 tested, 0.35% active;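 active = inhibition above the mean of all tested compounds plus 3 SD, cut at about 70% in these data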;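 note: higher means lower luciferase signal from less NR2E3 corepressor binding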
Target sequence (Q9Y5X4 whole entry, looked up, the tested form may be a part): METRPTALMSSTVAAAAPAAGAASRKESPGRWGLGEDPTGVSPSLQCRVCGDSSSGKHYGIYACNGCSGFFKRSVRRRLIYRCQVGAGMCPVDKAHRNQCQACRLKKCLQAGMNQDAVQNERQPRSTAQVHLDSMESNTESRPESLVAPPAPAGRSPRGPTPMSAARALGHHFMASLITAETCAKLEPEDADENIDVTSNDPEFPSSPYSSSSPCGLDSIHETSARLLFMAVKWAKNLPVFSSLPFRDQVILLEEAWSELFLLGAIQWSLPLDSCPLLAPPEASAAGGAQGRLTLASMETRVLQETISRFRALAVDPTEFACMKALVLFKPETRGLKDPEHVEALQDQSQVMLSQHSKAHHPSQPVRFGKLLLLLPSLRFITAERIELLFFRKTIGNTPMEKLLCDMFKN
MT1-MMP act inh: blocks activation of human MT1-MMP; HT1080 RFP-PRO-GFP cells, GFP/RFP ratio fluorescence, overnight; percent of plate control window, DMSO zero; 360,000 tested, 0.061% active; GFP/RFP ratio change, % at 20 µM; P50281;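 active = GFP/RFP ratio change of at least 30% with cell ATP level not reduced by more than half and red fluorescence within 50% of control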
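Assay system: HT1080 cells carrying an RFP-PRO-GFP reporter | Dosing: Single dose of 20 µM compound, 1% DMSO final | Incubation: Cells overnight before dosing, compound overnight, 37 °C, 5% CO2 | Evaluation: GFP/RFP fluorescence ratio | Control set: DMSO and RFP-L50D-GFP cell wells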
SKN-1 inh: inhibitors of C. elegans SKN-1 | C. elegans VP596 Pgst-4::GFP/RFP ratio, acrylamide-induced, 24 h | inhibition, % at 21.8 µM | 360,000 tested, 0.49% active | AID 624304;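 active = interference check ratio from 0.5 to 1.5 plus GFP to RFP signal ratio inhibition reaching or exceeding a fixed threshold, cut at about 30% in these data, passing the limit was not always enough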
PG9 binder: binds the HIV-1 gp120 antibody PG9. TR-FRET gp120-PG9 antibody binding. inhibition, % at 6.7 µM. AID 624416. 360,000 tested, 0.43% active; in the data active = inhibition above about 8.5%
NR2E3 ag-2: activates human photoreceptor nuclear receptor NR2E3. Q9Y5X4. GST-NR2E3/biotin-RetCOR TR-FRET, 1536-well. inhibition of corepressor binding, % at 4.78 µM. 320,000 tested, 0.12% active;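 active = percent inhibition above the cutoff of mean plus 3 SD of all tested compounds, set per screening campaign, cut at about 20% in these data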
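Material: NR2E3–RetCOR corepressor complex | Quantity: 1.35 nM GST-tagged NR2E3 final | Schedule: 5 h at 4 °C | Replication: Singlicate compound wells | Reagent: RetCOR corepressor, biotinylated, 7 nM | Controls: Biotin wells as high control, 0.6% DMSO wells as low control | Signal: TR-FRET, Eu(K)-anti-GST donor, streptavidin-D2 acceptor, ex 340, em 617/671 nm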
Rev-erbA mod: modulators of human Rev-erb alpha DNA binding. P20393. Rev-erbα–FITC-DNA binding, fluorescence polarization, 90 min. activity, % at 10 µM. 370,000 tested, 0.79% active;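 active = activity above about 14%, limit read from the data; passing the limit was not always enough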
NR2E3 ag confirm: NR2E3 agonism confirmed in two-hybrid assay. shares compounds with NR2E3 ag-1. CHO-S mammalian two-hybrid NR2E3-NCOR, luciferase luminescence. inhibition, % at 3.98 µM. 2,300 tested, 51% active. AID 624378;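 active = average inhibition above a cutoff equal to the mean inhibition of all tested compounds plus one SD, cut at about 70% in these data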
GAL4-VP16 luc: GAL4-VP16 reporter inhibition in NR2E3 agonist counterscreen; shares compounds with NR2E3 ag-1; CHO-S GAL4-VP16 luciferase reporter, luminescence; inhibition, % at 3.98 µM; 2,300 tested, 29% active; AID 624379;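 active = mean inhibition above a cutoff equal to the average over all tested compounds plus one standard deviation, cut at about 70% in these data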;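 note: luciferase from a UAS reporter driven by GAL4-VP16 transactivation; higher means less reporter light so more repression of VP16 activity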
A number is an active result; i = inactive; nt = no result shown.

SMILES	NR2E3 ag-1	MT1-MMP act inh	SKN-1 inh	PG9 binder	NR2E3 ag-2	Rev-erbA mod	NR2E3 ag confirm	GAL4-VP16 luc
O=C(C1CCCN1S(=O)(=O)c1ccccc1[N+](=O)[O-])N1CCN(c2ccccc2)CC1 (stereo not given)	nt	nt	nt	nt	nt	i	nt	nt
O=c1c(/C=N/OCc2ccc(Cl)cc2Cl)c[nH]n1-c1cccc(Cl)n1	i	i	i	i	i	i	98	i
COc1cc2c(cc1OC)-c1cc(Nc3ccc4c(c3)OCCO4)nc(=O)n1CC2	i	i	i	i	i	i	i	i
CCCCCCCCN1C(=O)[C@@H](CC(=O)NCCCOC)C[C@@]2(C(=O)OC)C1=C[C@H](COCc1ccccc1)O[C@@H]2C	nt	nt	nt	nt	nt	i	nt	nt
CC(C)S(=O)(=O)N[C@@H]1c2cc3c(cc2[C@H](c2ccccc2)[C@H]1C)OCO3	nt	nt	nt	i	nt	i	nt	nt
CCOC(=O)c1c(C)[nH]c(C(=O)C(C)OC(=O)c2cccc(OCc3c(C)noc3C)c2)c1C (stereo not given)	76	i	i	i	i	i	83	i
Cc1ccc(NC(=O)c2ccccc2NS(=O)(=O)c2ccc(Cl)s2)cc1	94.8	i	i	i	i	i	97.4	79.2
Nc1[nH]c(C(=O)c2ccc(Br)cc2)c(-c2ccc(F)cc2)c1C(=O)NCCc1c[nH]c2ccccc12	nt	nt	nt	i	nt	i	nt	nt
Cc1csc(SCC(=O)c2cc(C)n(Cc3cccs3)c2C)n1	i	i	i	i	i	i	i	i
COC[C@H]1CCCN1c1cccc2c1S(=O)(=O)N1CC[C@@H](C1)O2	nt	nt	nt	nt	nt	i	nt	nt
Cc1cc(C(=O)Nc2ccc(Cl)cc2)c(C)n1-c1ccccc1	88.5	i	i	i	i	i	82.1	i
Cc1ccc(NC(=O)CSc2nc3ccccc3c(=O)[nH]2)cc1[N+](=O)[O-]	i	i	i	i	nt	i	i	i
C[C@H](CO)N1C[C@H](C)[C@@H](CN(C)Cc2ccc3c(c2)OCO3)Oc2cc(Br)ccc2S1(=O)=O	i	i	i	i	nt	i	nt	nt
CCOC(=O)C1=C(CC)Nc2ccccc2N/C1=N\S(=O)(=O)c1cc(Br)ccc1Br	i	i	i	i	nt	i	88	i
CC(=O)c1c2c3c(cccc3n(C)c1=O)C(=O)c1ccccc1-2	nt	nt	nt	nt	i	nt	nt	nt
CC1CCCN(c2ncnc3c2cnn3-c2ccc(Cl)cc2)C1 (stereo not given)	92	i	i	i	i	i	83	i
CC(CN1CCN(CCOCCO)CC1)CN1c2ccccc2Sc2ccc(Cl)cc21 (stereo not given)	i	i	i	i	nt	i	i	i
CCCCC(CC)C(=O)NCc1ccccc1OC (stereo not given)	i	i	i	i	i	i	nt	nt
CC(C)OC(=O)CSc1nnc(CNc2ccc(Cl)cc2)n1Cc1ccccc1	73	i	i	i	i	i	i	i
CCCCNC(=O)C[C@H]1C[C@@]2(C(=O)OC)C(=C[C@H](COCc3ccccc3)O[C@@H]2C)N(CCc2ccc(OC)c(OC)c2)C1=O	nt	nt	nt	nt	nt	i	nt	nt
CCCOc1ccc(Cn2cnc3ccccc32)cc1	i	i	i	i	i	i	78	i
Cc1ccc(NC(=O)Cn2c(=O)oc3cc(S(=O)(=O)N4CCC(C)CC4)ccc32)cc1C	i	i	i	i	i	i	i	i
COC(=O)[C@]12C[C@H](CC(=O)NCCCN3CCCC3=O)C(=O)N(Cc3ccccc3)C1=C[C@H](C(C)C)O[C@@H]2C1CC1	nt	nt	nt	i	nt	i	nt	nt
Cc1[nH]ccc(=O)c1OCc1ccccc1	i	i	i	i	i	i	nt	nt
CC(=O)Nc1ccc(SCC(=O)c2cc(C)n(Cc3cccs3)c2C)cc1	i	i	i	i	i	i	i	i
Cc1nc(C)c(-c2ccc(SCC(=O)Nc3ccccc3)nn2)s1	i	i	i	i	i	i	nt	nt
